From ChEMBL document CHEMBL3352617, “Discovery of 9-(1-phenoxyethyl)-2-morpholino-4-oxo-pyrido[1,2-a]pyrimidine-7-carboxamides as oral PI3Kβ inhibitors, useful as antiplatelet agents” (Bioorg Med Chem Lett, 2014)
≈ marks a conversion by molar mass, not a printed value. Calls of active or inactive are those of the source. No cut-off for these calls is given here.

Key:
[1] = biological target: Phosphatidylinositol 4,5-bisphosphate 3-kinase catalytic subunit gamma isoform (Homo sapiens, UniProt P48736); assay: Inhibition of human recombinant PI3Kgamma assessed as PIP3 production by AlphaScreen assay
[2] = biological target: Sodium channel protein type 5 subunit alpha (Homo sapiens, UniProt Q14524); assay: Inhibition of human Nav1.5 channel expressed in CHO cells at 20.4 +/- 2.4 uM by patch clamp assay; type: cell-based
[3] = Antiplatelet activity against dog platelet assessed as inhibition of ADP-induced whole blood aggregation by impedance aggregometry; conditions: Canis lupus familiaris
[4] = Clearance in Beagle dog at 1 umol/kg, iv and 2 umol/kg, po; type: ADME, organism-based, Canis lupus familiaris; conditions: in vivo
Procedure, shortened: (§1)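 Fasted male Beagle dogs dosed iv or po (iv N = 5, po N = 4). Plasma concentrations analysed by noncompartmental analysis to give CL, Vss and oral F.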

[5] = Solubility of the compound in DMSO/HBSS at pH 7.4; type: physicochemical
Procedure, shortened: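 Compound from DMSO stock added to HBSS buffer. Solubility measured at pH 7.4.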

[6] = Antiplatelet activity against human platelet assessed as inhibition of ADP-induced whole blood aggregation by impedance aggregometry
Canis familiaris [7] = organism: Canis familiaris; assay: Ex vivo antiplatelet activity in Beagle dog assessed as inhibition of ADP-induced platelet aggregation; type: functional, Canis lupus familiaris
Procedure, shortened: (§2)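 Anaesthetized dogs in a modified Folts' model. Saline vehicle given first, then consecutive iv doses over 30 min periods (bolus 0.03–1.3 µg/kg plus infusion 0.005–0.24 µg/kg/min). Measured: cyclic flow reductions, bleeding time, blood loss, ex vivo ADP-induced whole blood aggregation (Multiplate), and plasma exposure, related by PKPD.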

[8] = biological target: T1, Phosphatidylinositol 4,5-bisphosphate 3-kinase catalytic subunit delta isoform (Homo sapiens, UniProt O00329); assay: Inhibition of human recombinant PI3Kdelta assessed as PIP3 production by AlphaScreen assay
T1 sequence (O00329 whole entry): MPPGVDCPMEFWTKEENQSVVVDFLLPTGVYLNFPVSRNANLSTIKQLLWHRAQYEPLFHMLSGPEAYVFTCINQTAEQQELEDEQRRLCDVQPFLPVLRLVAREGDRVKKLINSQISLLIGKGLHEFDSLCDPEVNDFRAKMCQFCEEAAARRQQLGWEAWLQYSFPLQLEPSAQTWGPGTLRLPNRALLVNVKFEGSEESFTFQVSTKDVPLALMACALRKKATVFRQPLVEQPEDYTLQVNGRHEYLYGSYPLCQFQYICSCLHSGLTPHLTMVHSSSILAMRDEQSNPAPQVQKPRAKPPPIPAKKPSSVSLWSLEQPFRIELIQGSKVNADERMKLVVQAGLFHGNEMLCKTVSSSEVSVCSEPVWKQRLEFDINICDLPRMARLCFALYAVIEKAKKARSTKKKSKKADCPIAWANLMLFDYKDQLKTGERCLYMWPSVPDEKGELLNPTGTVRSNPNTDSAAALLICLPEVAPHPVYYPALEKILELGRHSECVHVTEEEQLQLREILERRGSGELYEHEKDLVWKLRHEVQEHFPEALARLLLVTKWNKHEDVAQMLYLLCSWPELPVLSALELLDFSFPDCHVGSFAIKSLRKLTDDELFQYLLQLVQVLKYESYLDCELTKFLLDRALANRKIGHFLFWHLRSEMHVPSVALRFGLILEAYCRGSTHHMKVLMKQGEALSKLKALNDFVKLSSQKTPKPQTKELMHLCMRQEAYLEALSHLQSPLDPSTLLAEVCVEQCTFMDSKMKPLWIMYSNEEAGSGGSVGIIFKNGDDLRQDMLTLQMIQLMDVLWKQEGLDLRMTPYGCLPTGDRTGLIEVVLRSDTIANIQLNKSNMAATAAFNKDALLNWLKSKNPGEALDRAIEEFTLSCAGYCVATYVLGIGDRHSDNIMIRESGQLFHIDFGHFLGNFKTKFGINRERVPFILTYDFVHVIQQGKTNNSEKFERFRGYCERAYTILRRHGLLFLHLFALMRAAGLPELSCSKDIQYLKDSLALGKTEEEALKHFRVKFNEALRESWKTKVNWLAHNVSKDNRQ

[9] = biological target: Voltage-gated inwardly rectifying potassium channel KCNH2 (Homo sapiens, UniProt Q12809); assay: Inhibition of human ERG channel expressed in CHO cells at 20.4 +/- 2.4 uM by patch clamp assay; type: cell-based
[10] = Antiplatelet activity against human platelet assessed as inhibition of collagen-induced platelet rich plasma aggregation by light transmission aggregometry; type: functional, cell-free
Procedure, shortened: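 Human platelet rich plasma stimulated with collagen. Aggregation read by light transmission aggregometry in an in-house 96-well plate format.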

[11] = biological target: Voltage-dependent calcium channel subunit alpha-2/delta-1 (Homo sapiens) (UniProt P54289); assay: Inhibition of human CACNA2D1 channel expressed in CHO cells at 20.4 +/- 2.4 uM by patch clamp assay; type: cell-based
[12] = biological target: Voltage-dependent L-type calcium channel subunit alpha-1C (Homo sapiens, UniProt Q13936); assay: Inhibition of human CACNA1C channel expressed in CHO cells at 20.4 +/- 2.4 uM by patch clamp assay; type: cell-based
[13] = biological target: Voltage-dependent L-type calcium channel subunit beta-2 (Homo sapiens) (UniProt Q08289); assay: Inhibition of human CACNB2 channel expressed in CHO cells at 20.4 +/- 2.4 uM by patch clamp assay; type: cell-based
Rattus norvegicus = organism: Rattus norvegicus; assay: Effect on insulin resistance in Sprague-Dawley rat assessed as HOMA-index at maximum compound concentration; type: ADME, organism-based; conditions: in vivo
Procedure, shortened: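 Sprague-Dawley rats given compound. Relative HOMA insulin resistance index (plasma glucose × plasma insulin) compared with baseline and related to plasma concentration.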

[14] = biological target: Voltage-dependent N-type calcium channel subunit alpha-1B (Homo sapiens) (UniProt Q00975); assay: Inhibition of human Cav2.2 channel expressed in CHO cells at 20.4 +/- 2.4 uM by patch clamp assay; type: cell-based
[15] = biological target: Sodium channel protein type 2 subunit alpha (Homo sapiens) (UniProt Q99250); assay: Inhibition of human Nav1.2 channel expressed in CHO cells at 20.4 +/- 2.4 uM by patch clamp assay; type: cell-based
[16] = Fraction unbound in dog plasma after 18 hrs at 37 degC after 18 hrs; type: ADME, cell-free, Canis lupus familiaris
Procedure, shortened: (§3)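 Human and dog plasma. Fraction unbound measured by equilibrium dialysis, 18 h at 37 °C, reported as % unbound.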

[17] = Volume of distribution at steady state in Beagle dog at 1 umol/kg, iv and 2 umol/kg, po; type: ADME, organism-based, Canis lupus familiaris; conditions: in vivo, read-out: Vdss; procedure, shortened: as §1
Canis familiaris [18] = assay: Inhibition of ADP-induced platelet aggregation in iv dosed Beagle dog assessed as bleeding time; type: organism-based, Canis lupus familiaris; conditions: in vivo; procedure, shortened: as §2
CHO = assay: Inhibition of human IKs channel expressed in CHO cells at 20.4 +/- 2.4 uM by patch clamp assay; type: cell-based
Canis familiaris [19] = assay: Inhibition of ADP-induced platelet aggregation in iv dosed Beagle dog assessed as blood loss volume; type: organism-based, Canis lupus familiaris; conditions: in vivo; procedure, shortened: as §2
[20] = biological target: Voltage-dependent T-type calcium channel subunit alpha-1H (Homo sapiens) (UniProt O95180); assay: Inhibition of human Cav3.2 channel expressed in CHO cells at 20.4 +/- 2.4 uM by patch clamp assay; type: cell-based
[21] = Half life in human hepatocytes at 2 uM by LCMS analysis; type: ADME, cell-based, Hepatocyte
Procedure, shortened: (§4)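 Test compound incubated with human hepatocytes. Intrinsic clearance and half-life derived from compound disappearance.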

[22] = Fraction unbound in human plasma after 18 hrs at 37 degC after 18 hrs; type: ADME, cell-free; procedure, shortened: as §3
[23] = biological target: T2, A-type voltage-gated potassium channel KCND3 (Homo sapiens, UniProt Q9UK17); assay: Inhibition of human Kv4.3 channel expressed in CHO cells at 20.4 +/- 2.4 uM by patch clamp assay; type: cell-based
T2 sequence (Q9UK17 whole entry): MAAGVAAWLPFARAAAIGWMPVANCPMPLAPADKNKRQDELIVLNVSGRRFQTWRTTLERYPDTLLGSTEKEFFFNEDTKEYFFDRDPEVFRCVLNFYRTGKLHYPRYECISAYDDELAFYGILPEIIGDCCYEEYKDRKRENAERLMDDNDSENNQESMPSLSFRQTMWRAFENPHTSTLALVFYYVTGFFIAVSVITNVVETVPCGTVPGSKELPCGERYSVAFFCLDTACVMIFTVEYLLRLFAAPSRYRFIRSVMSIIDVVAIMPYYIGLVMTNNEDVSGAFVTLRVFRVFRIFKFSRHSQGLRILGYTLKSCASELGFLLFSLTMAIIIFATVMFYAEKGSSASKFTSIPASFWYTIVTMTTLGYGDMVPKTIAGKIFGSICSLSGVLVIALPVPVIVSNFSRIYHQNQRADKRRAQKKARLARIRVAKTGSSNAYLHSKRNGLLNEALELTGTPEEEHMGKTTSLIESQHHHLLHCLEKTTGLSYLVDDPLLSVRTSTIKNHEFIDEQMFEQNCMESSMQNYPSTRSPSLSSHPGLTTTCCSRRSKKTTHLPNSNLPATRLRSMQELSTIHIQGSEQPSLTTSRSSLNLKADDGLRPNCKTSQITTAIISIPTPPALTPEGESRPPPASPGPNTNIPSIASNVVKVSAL

[24] = Oral bioavailability in Beagle dog at 2 umol/kg; type: ADME, organism-based, Canis lupus familiaris; conditions: in vivo; procedure, shortened: as §1
[25] = Lipophilicity, log D of the compound at pH 7.4 by HPLC method; type: physicochemical; conditions: buffer
Procedure, shortened: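 LogD measured experimentally at pH 7.4 by an HPLC method.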

Hepatocyte = assay: Intrinsic clearance in human hepatocytes at 2 uM by LCMS analysis; type: ADME, cell-based; procedure, shortened: as §4
[26] = Volume of distribution in iv dosed healthy volunteers; type: ADME, organism-based; conditions: human, in vivo
[27] = Apparent permeability across apical to basolateral side of human Caco2 cells at 10 uM at pH 6.5 by LC-tandem MS analysis; type: ADME, cell-based; conditions: Caco-2, pH 6.5
Procedure, shortened: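 Caco-2 monolayers, apical-to-basolateral transport at pH 6.5. Result given as apparent permeability (Papp).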

[28] = Half life in iv dosed healthy volunteers plasma; type: ADME, organism-based; conditions: human

Voltage-dependent L-type calcium channel subunit beta-2 (Homo sapiens), sequence (Q08289 whole entry): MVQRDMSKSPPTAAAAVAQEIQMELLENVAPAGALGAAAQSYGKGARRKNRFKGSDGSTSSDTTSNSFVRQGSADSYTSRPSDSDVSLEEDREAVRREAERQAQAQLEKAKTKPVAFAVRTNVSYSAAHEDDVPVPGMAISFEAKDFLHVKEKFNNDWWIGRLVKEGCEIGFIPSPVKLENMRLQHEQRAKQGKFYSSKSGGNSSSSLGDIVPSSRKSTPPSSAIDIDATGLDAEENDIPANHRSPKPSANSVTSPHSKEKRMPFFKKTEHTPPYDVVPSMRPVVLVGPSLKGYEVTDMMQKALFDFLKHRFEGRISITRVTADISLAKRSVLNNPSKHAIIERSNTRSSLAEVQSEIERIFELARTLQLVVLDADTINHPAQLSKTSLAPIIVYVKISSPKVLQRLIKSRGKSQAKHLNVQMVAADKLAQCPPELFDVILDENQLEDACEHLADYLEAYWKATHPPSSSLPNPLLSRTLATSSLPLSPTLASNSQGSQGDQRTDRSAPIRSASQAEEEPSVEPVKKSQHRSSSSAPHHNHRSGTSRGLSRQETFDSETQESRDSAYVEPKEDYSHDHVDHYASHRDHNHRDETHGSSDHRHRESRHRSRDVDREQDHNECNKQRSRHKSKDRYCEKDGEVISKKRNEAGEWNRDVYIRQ
Voltage-gated inwardly rectifying potassium channel KCNH2, sequence (Q12809 whole entry): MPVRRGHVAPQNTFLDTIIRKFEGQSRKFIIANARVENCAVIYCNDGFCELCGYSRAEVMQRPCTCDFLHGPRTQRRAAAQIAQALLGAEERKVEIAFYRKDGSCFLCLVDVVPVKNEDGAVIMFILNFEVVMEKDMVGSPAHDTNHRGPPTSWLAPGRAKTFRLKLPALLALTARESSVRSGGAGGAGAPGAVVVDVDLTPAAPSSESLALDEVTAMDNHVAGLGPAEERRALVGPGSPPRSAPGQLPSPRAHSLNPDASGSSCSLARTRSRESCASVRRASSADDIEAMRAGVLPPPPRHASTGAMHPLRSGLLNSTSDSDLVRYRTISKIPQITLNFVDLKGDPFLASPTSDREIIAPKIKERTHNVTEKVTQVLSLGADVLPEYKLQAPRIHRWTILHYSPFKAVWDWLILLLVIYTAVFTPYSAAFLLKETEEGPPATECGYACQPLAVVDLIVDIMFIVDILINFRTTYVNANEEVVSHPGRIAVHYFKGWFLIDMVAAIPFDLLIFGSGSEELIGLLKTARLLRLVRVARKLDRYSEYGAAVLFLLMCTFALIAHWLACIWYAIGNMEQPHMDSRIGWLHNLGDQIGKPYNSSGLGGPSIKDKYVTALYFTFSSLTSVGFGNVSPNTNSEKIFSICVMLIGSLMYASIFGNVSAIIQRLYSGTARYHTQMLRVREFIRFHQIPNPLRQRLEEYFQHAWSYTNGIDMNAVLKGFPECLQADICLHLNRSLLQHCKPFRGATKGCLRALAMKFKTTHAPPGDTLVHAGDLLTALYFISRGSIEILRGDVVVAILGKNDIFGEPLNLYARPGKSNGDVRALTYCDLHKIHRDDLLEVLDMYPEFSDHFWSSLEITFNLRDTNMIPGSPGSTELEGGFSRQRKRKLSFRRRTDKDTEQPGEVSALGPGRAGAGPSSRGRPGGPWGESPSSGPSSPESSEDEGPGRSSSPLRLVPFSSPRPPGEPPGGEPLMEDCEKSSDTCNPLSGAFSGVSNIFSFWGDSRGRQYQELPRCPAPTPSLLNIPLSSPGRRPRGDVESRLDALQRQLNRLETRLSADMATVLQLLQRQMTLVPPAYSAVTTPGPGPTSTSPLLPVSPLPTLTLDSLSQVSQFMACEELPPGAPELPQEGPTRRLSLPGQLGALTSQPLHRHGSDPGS
Sodium channel protein type 2 subunit alpha (Homo sapiens), sequence (Q99250 whole entry, looked up): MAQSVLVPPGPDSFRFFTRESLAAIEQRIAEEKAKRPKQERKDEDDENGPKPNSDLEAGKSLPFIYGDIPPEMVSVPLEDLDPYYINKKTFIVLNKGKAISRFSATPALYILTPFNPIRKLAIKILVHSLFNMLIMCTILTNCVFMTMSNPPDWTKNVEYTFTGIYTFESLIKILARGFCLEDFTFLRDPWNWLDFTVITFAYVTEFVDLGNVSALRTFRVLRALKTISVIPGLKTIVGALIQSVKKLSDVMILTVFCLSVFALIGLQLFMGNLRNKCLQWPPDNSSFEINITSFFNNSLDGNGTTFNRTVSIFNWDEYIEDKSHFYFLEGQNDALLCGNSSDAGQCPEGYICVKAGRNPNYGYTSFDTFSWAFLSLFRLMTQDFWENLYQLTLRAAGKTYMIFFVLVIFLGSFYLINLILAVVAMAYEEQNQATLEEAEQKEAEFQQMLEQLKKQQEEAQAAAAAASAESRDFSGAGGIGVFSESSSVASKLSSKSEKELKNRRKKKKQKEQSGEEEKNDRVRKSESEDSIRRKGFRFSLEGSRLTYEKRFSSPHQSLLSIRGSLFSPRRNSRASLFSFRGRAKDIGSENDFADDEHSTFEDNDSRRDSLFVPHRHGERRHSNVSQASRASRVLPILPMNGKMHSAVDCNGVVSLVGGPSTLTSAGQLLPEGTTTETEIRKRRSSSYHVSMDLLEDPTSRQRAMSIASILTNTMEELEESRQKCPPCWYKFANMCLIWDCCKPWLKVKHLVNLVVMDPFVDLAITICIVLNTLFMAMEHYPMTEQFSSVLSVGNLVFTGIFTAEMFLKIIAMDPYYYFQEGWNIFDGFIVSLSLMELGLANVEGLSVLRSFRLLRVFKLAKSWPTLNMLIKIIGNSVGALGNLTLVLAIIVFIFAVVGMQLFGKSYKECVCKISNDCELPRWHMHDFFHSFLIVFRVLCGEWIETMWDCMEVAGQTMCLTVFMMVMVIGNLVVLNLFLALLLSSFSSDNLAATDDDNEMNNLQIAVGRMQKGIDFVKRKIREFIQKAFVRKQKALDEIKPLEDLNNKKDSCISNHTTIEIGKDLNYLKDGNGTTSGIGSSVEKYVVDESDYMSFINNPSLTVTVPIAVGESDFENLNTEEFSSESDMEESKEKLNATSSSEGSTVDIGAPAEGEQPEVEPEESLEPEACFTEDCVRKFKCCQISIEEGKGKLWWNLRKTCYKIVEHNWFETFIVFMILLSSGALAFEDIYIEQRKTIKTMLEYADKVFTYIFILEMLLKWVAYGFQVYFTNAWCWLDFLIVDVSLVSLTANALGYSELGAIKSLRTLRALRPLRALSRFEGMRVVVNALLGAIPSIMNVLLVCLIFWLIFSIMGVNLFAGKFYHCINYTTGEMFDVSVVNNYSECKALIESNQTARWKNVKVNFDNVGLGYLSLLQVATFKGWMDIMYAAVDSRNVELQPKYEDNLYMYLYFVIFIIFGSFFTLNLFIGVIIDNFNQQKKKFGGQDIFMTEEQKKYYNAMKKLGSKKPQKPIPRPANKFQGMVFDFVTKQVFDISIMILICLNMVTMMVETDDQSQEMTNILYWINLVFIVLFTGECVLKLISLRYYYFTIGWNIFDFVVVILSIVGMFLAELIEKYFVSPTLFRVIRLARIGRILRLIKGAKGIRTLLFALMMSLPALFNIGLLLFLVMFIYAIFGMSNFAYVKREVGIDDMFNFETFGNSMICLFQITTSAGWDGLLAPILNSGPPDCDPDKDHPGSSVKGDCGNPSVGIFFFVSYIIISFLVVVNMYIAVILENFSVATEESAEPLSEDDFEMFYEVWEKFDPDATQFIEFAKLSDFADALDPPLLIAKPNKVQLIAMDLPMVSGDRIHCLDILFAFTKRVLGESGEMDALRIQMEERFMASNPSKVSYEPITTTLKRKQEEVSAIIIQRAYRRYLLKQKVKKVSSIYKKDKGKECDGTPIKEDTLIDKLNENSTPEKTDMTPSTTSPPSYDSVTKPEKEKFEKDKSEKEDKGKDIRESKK
Phosphatidylinositol 4,5-bisphosphate 3-kinase catalytic subunit gamma isoform, sequence (P48736 whole entry, canonical isoform): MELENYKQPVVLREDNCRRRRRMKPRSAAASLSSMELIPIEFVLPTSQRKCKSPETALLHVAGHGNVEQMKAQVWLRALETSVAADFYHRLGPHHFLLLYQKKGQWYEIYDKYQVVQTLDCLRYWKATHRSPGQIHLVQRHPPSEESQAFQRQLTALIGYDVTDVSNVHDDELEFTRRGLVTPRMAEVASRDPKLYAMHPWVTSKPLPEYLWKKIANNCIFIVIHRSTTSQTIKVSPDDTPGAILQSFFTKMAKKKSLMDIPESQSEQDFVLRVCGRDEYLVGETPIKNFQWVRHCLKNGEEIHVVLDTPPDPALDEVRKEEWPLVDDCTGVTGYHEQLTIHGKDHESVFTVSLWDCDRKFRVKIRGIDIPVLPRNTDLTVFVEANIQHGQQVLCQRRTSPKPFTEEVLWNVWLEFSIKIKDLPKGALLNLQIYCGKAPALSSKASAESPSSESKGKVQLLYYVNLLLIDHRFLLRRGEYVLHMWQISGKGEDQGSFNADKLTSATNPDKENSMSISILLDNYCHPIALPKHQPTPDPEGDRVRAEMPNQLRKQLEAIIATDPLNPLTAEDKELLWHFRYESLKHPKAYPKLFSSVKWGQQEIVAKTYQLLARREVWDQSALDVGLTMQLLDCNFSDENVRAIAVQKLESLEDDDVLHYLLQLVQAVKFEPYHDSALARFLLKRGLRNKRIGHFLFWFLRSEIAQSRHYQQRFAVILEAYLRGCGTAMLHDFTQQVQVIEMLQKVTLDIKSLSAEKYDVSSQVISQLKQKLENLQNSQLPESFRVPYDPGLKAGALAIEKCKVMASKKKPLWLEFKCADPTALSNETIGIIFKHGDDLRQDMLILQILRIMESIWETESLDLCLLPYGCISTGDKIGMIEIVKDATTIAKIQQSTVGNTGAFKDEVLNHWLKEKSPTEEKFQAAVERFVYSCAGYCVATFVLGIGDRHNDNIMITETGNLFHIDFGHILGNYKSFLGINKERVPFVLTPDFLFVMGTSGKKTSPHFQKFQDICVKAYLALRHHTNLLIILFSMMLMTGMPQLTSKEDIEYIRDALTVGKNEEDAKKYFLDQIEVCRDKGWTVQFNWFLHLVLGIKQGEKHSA

## C[C@@H](Oc1ccccc1)c1cc(C(=O)N(C)CCO)cn2c(=O)cc(N3CCOCC3)nc12
[1]
  IC50: 83000 nM
[2]
  inhibition (INH): Not Active
[3]
  IC50: 950 nM
[4]
  clearance: 8 mL/min/kg
[5]
  solubility: > 1800 µM
[6]
  IC50: 1200 nM
Canis familiaris [7]
  EC80: 690 nM
[8]
  IC50: 400 nM
[9]
  inhibition (INH): Not Active
[10]
  IC50: 210 nM
[11]
  inhibition: inactive
[12]
  inhibition (INH): Not Active
[13]
  inhibition: inactive
Rattus norvegicus
  Activity: Non-toxic
[14]
  inhibition: inactive
[15]
  inhibition: inactive
[16]
  fraction unbound at 18 h: 0.42
[17]
  Vd: 1.2 L/kg
Canis familiaris [18]
  fold change (FC): 3.5
CHO
  inhibition: inactive
Canis familiaris [19]
  fold change (FC): 3.5
[20]
  inhibition: inactive
[21]
  half-life at 2 µM: > 173 min
[22]
  fraction unbound at 18 h: 0.26
[23]
  inhibition (INH): Not Active
[24]
  bioavailability: 31%

## Cc1cc([C@@H](C)Nc2ccccc2C(=O)O)c2nc(N3CCOCC3)cc(=O)n2c1 [AZD-6482]
[25]
  logD: 0.75
Hepatocyte
  Intrinsic clearance (CLint): 17.5 µL/min
[4]
  clearance: 17 mL/min/kg
[5]
  solubility: 100 µM (≈ 40.8 µg/mL)
[6]
  IC50: 270 nM
[10]
  IC50: 280 nM
[26]
  Vd: 40 L
[16]
  fraction unbound at 18 h: 0.1
[27]
  Papp A→B at 10 µM: 18 ×10⁻⁶ cm/s
[17]
  Vd: 14 L/kg
[28]
  half-life: 5 min
[21]
  half-life at 2 µM: 40 min
[22]
  fraction unbound at 18 h: 0.08
